Data on one molecule can be found in ChEMBL document CHEMBL1150418, “Discovery of potent furan piperazine sodium channel blockers for treatment of neuropathic pain” (Bioorg Med Chem, 2008).

Broadly, the clearance is the rate of elimination divided by the concentration. Usually inhibition stands for the percentage by which the read-out fell short of the control. The term Cmax denotes the maximum level reached in the sampled fluid or tissue. For orientation: ED50 means the midpoint of the dose-response relation. As usually defined, the IC50 is the point on the concentration scale where inhibition reaches its midpoint. What is called bioavailability is dose-corrected exposure relative to a reference, in per cent. What is called Kp is the ratio of the level in a tissue or fluid to that in plasma or blood.

The subject of data set [1] is Rattus norvegicus. Description: Cardiovascular effect in iv dosed Sprague-Dawley rat assessed as decrease in heart rate. More on the design: scale not given: the % may be the effect or the level left. It is filed as functional. In a few lines:
(§1)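 Anesthetized rats: after a 30-min control period, blocker or vehicle (PEG-400) infused intravenously as five successive 30-min infusions at 1×, 3×, 10×, 30× and 100× of calculated therapeutic dose; blood sample and hematocrit taken after infusion; mean arterial pressure and heart rate monitored.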

Data set [2] deals with Rattus norvegicus. Description: Cardiovascular effect in iv dosed Sprague-Dawley rat assessed as decrease in mean arterial blood pressure. It is filed as functional, Artery. More on the design: scale not given: the % may be the effect or the level left. In a few lines: as §1
Data set [3] can be described thus: Plasma clearance in Sprague-Dawley rat at 10 mg/kg. It is filed as ADME, organism-based. More on the design: dose 10 mg/kg. In short, it runs like this:
(§2)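 Rat pharmacokinetics after administration at 10 mg/kg in 10% DMSO/PEG400.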

Data set [4] addresses Sodium channel protein type 10 subunit alpha (Rattus norvegicus) (UniProt Q62968). Description: Blockade of Nav1.8 channel in rat dorsal root ganglion neurons assessed as inhibition of TTX-R current at 0.03 uM by whole cell patch clamp technique. It is filed as tissue-based. In short, it runs like this: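 Dissociated rat DRG neurons; TTx-r currents recorded by whole-cell voltage clamp. Holding pre-pulse was set at the steady-state inactivation midpoint (V1/2 = −40 mV), giving an inactivated-state protocol. Pipette solution (mM): CsF 135, NaCl 5, CsCl 10, EGTA 5, HEPES 10, pH 7.2. Bath solution (mM): NaCl 22, choline Cl 110, CaCl2 1.8, MgCl2 0.8, HEPES 10, glucose 5, pH 7.4. Percent inhibition is the mean of 2–6 determinations ± SEM.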

Data set [5] is described as follows: Volume of distribution at steady state in Sprague-Dawley rat at 10 mg/kg. It is filed as ADME, organism-based. On the set-up: dose 10 mg/kg. The settings on record: in vivo, read-out: Vdss. In a few lines: as §2
Data set [6] concerns the target Sodium channel protein type 10 subunit alpha (Rattus norvegicus) (UniProt Q62968). Description: Blockade of Nav1.8 channel in rat dorsal root ganglion neurons assessed as inhibition of TTX-R current at 0.1 uM by whole cell patch clamp technique. It is filed as tissue-based. In a few lines: (§3)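 Whole-cell voltage clamp of TTX-resistant currents in dissociated rat DRG neurons. Pipette (mM): CsF 135, NaCl 5, CsCl 10, EGTA 5, HEPES 10, pH 7.2. Bath (mM): NaCl 22, choline Cl 110, CaCl2 1.8, MgCl2 0.8, HEPES 10, glucose 5, pH 7.4. Inactivated-state protocol with pre-pulse at V1/2 (−40 mV). Mean ± SEM of two to six determinations.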
(Patch clamp records ionic current or voltage across a cell membrane.)

The nature of data set [7]: Cmax in Sprague-Dawley rat at 10 mg/kg, po. It is filed as ADME, organism-based. More on the design: dose 10 mg/kg, route oral. Particulars: in vivo. In short, it runs like this: as §2
The subject of data set [8] is Rattus norvegicus. Kind of data set: Analgesic activity in po dosed Sprague-Dawley rat by edge test. It is filed as functional. In short, it runs like this: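 Balance test: rats placed on 0.5-cm-thick edges of a 40 × 40 × 36 cm plexiglass box, must pull up onto the edge and avoid falling; cut-off 2 min. Groups of at least six rats.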
Data set [9] concerns Rattus norvegicus. Kind of data set: Effect on locomotor activity in Sprague-Dawley rat at 230 umol/kg. It is filed as functional. In a few lines:
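Open-field locomotor activity recorded with photobeam activity monitors during the light cycle; groups of at least six rats, mean ± SEM.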

Data set [10] addresses T1, Sodium channel protein type 10 subunit alpha (Homo sapiens, UniProt Q9Y5Y9). Kind of data set: Inhibition of human recombinant Nav1.8 channel expressed in HEK293 cells at 0.1 uM by whole cell voltage clamp technique. It is filed as cell-based. In a few lines:
(§4)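 HEK293 cells stably expressing recombinant human sodium channels, grown in high-glucose DMEM, 10% FBS, 2 mM sodium pyruvate, G418. Whole-cell voltage clamp; pipettes 0.8–2.5 MΩ; internal (mM) 135 CsF, 10 CsCl, 5 EGTA, 5 NaCl, 10 HEPES, pH 7.3 with CsOH. Holding pre-pulse set at midpoint of steady-state inactivation for each subtype.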
Target sequence in this assay (Q9Y5Y9 whole entry, looked up): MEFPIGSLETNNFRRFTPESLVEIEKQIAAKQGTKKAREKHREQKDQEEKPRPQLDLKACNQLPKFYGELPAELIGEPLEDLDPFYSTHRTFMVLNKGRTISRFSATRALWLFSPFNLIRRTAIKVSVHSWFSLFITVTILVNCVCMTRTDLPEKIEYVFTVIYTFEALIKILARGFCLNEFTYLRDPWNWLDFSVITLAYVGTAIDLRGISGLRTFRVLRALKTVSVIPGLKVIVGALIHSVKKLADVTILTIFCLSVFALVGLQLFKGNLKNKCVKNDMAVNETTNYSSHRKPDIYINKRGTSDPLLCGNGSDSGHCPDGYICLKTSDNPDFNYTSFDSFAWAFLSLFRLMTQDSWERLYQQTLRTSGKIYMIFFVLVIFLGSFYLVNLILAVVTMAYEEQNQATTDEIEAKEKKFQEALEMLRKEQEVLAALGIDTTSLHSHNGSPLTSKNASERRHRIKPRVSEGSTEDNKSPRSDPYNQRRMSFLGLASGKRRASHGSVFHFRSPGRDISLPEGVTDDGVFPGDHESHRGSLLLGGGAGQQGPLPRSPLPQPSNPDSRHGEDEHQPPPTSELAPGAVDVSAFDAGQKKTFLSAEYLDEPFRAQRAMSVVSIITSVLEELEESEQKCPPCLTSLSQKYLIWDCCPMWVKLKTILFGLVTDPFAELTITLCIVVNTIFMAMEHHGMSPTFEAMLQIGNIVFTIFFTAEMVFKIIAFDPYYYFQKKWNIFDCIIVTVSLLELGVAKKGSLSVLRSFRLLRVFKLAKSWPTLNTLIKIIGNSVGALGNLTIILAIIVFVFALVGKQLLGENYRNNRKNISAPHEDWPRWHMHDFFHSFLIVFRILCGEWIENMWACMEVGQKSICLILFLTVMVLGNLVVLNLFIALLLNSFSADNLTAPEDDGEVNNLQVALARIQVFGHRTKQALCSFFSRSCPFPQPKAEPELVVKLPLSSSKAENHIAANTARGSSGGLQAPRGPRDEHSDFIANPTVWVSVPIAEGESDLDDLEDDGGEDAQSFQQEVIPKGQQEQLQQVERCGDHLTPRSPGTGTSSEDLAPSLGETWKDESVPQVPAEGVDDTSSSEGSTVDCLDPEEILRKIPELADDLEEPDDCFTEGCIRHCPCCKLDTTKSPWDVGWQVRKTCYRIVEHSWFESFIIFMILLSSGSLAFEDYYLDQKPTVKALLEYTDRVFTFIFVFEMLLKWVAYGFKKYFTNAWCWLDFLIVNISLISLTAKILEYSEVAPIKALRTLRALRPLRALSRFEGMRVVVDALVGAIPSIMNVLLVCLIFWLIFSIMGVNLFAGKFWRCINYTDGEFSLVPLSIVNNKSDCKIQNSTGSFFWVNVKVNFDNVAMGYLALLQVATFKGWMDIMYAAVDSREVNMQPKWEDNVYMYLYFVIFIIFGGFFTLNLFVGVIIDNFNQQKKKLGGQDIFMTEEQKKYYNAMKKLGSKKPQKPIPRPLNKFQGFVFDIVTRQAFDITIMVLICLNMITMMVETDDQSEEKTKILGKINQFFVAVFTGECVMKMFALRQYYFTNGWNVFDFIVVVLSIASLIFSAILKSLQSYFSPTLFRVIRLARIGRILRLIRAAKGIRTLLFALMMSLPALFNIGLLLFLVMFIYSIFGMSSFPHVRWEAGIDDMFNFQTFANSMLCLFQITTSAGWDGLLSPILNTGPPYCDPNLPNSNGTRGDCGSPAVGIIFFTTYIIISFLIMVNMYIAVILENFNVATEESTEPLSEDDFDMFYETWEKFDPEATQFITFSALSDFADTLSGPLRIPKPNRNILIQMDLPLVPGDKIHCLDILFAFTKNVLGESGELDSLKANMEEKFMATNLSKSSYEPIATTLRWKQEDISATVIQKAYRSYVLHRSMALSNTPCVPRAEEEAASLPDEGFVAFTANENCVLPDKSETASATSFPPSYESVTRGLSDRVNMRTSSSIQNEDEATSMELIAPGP

Data set [11] concerns the target Sodium channel protein type 10 subunit alpha (Rattus norvegicus, UniProt Q62968). Kind of data set: Blockade of Nav1.8 channel in rat dorsal root ganglion neurons assessed as inhibition of TTX-R current by whole cell patch clamp technique. It is filed as tissue-based. In a few lines:
as §3

Data set [12] in a line: Oral bioavailability in Sprague-Dawley rat at 10 mg/kg. It is filed as ADME, organism-based. The settings on record: in vivo. In short, it runs like this:
as §2

Data set [13] in a line: Ratio of drug level in brain to plasma in Sprague-Dawley rat. It is filed as ADME. Particulars: Sprague-Dawley, brain and plasma.
For data set [14], the system named is Rattus norvegicus. Kind of data set: Analgesic activity in po dosed Sprague-Dawley rat by rotarod test. It is filed as functional. In a few lines: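 Accelerating rotorod: after 30-min acclimation, rats placed on 9-cm rod ramping 0–20 rpm over 60 s; latency to fall recorded, maximum 60 s; three training sessions per rat. Groups of at least six rats; mean ± SEM.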

Data set [15] addresses T1, Sodium channel protein type 10 subunit alpha. Kind of data set: Inhibition of human recombinant Nav1.8 channel expressed in HEK293 cells by whole cell voltage clamp technique. It is filed as cell-based. In short, it runs like this: as §4
Target sequence in this assay (Q9Y5Y9 whole entry): as the sequence (Q9Y5Y9 whole entry, looked up) above
The target of data set [16] is Sodium channel protein type 5 subunit alpha (Homo sapiens, UniProt Q14524). Description: Inhibition of human recombinant Nav1.5 channel expressed in HEK293 cells by whole cell voltage clamp technique. It is filed as cell-based. In a few lines:
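HEK293 cells stably expressing recombinant human sodium channels, grown in high-glucose DMEM, 10% FBS, 2 mM sodium pyruvate, G418. Holding pre-pulse set at midpoint of steady-state inactivation for each subtype.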

Data set [17] has as its system Rattus norvegicus. Kind of data set: Analgesic activity in po dosed Sprague-Dawley rat assessed as attenuation of mechanical allodynia in chung model of neuropathic pain. It is filed as functional.
Data set [18] addresses T1, Sodium channel protein type 10 subunit alpha. Description: Inhibition of human recombinant Nav1.8 channel expressed in HEK293 cells at 0.03 uM by whole cell voltage clamp technique. It is filed as cell-based. In a few lines:
as §4
Target sequence in this assay (Q9Y5Y9 whole entry, looked up): as above

Chain of Sodium channel protein type 10 subunit alpha (Rattus norvegicus) (Q62968 whole entry, looked up): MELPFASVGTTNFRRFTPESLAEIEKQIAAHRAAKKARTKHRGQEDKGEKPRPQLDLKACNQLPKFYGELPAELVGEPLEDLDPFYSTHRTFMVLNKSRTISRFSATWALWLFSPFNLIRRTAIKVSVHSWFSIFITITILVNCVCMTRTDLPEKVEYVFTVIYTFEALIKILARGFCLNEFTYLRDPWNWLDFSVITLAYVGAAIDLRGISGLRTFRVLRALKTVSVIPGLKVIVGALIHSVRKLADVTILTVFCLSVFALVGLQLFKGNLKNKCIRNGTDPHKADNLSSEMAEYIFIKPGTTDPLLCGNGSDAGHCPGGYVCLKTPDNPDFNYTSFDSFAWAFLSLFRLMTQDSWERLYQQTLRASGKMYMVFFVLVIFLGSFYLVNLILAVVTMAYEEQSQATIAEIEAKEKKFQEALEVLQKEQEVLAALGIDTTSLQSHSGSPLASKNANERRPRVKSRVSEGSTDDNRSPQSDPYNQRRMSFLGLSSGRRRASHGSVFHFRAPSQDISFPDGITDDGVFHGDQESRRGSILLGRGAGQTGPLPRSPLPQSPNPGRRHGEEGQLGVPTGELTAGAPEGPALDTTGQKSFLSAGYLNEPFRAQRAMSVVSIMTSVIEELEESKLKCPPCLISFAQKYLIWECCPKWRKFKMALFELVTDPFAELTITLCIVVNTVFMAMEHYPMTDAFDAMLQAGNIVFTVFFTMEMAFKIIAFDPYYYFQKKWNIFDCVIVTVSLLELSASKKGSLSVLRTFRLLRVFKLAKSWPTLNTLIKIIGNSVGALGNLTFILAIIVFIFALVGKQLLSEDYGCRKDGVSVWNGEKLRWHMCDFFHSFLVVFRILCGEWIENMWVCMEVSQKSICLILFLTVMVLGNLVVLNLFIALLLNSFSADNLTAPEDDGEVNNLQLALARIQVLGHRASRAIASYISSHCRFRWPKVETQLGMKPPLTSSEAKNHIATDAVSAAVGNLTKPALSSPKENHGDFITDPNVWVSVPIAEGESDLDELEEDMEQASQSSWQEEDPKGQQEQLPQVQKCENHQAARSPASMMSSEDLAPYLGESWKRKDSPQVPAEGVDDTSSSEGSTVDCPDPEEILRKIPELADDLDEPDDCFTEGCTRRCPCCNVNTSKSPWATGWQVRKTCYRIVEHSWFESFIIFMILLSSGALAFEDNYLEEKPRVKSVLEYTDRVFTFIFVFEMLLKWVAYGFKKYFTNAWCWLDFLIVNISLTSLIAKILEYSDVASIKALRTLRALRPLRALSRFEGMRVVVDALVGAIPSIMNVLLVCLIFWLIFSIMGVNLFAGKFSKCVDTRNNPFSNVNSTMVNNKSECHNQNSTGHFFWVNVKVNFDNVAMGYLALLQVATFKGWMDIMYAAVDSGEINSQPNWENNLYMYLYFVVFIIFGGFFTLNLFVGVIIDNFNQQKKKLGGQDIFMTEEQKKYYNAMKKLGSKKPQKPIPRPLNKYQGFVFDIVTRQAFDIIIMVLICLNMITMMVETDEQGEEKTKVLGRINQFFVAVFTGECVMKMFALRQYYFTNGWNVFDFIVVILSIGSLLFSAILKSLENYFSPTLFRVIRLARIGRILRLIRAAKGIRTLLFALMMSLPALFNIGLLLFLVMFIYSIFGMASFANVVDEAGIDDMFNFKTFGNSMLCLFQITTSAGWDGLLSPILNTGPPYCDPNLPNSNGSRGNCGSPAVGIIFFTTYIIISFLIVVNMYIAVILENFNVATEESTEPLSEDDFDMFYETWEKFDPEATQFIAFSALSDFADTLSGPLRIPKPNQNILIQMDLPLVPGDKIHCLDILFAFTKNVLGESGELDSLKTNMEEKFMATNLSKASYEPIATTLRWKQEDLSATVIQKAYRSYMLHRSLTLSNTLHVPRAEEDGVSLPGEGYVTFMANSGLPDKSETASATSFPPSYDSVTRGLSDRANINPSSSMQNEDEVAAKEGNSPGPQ
Chain of Sodium channel protein type 10 subunit alpha (Rattus norvegicus, UniProt Q62968) (Q62968 whole entry): as the sequence (Q62968 whole entry, looked up) above

Turning to `CC(C)(C)c1ccc(-c2ccc(C(=O)N3CCN(C4CCCCC4)CC3)o2)cc1`, the Activity came out at 27% in data set [1], 11% in data set [2] and 38% in [9]. The molecule also showed a clearance in data set [3] of 127 mL/min/kg. The inhibition in data set [4] was 20%; in data set [6] it was 58%; in data set [10] it was 81%; in [18], 57%. The Vd in data set [5] was 13.4 L/kg. The Cmax in [7] was found to be 570 ng/mL. Further, the ED50 in [8] was over 300 µmol/kg; in [14], over 300 µmol/kg; in data set [17], 4.7 µmol/kg. For the same molecule, the IC50 in data set [11] stood at 90 nM; in data set [15], 30 nM; in data set [16], 100 nM. This molecule returned a bioavailability in [12] of 7%. Further, in data set [13], the Kp is 8.
